Hits are enriched below; roughly 3% of the tested compounds scored in any of these assays.
NPY Y1 blocker = blocks the human neuropeptide Y Y1 receptor; hit rate 1% among 200,000; P25929; inhibition, % at 3.6 µM; HEK293-CNG Y1 cells, membrane potential fluorescence; NPY at EC95, then isoproterenol;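 active = inhibition above the campaign mean inhibition of all tested compounds plus 3 SD, cut at about 20% in these data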;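 also: 0% = DMSO wells given NPY plus isoproterenol and 100% = isoproterenol alone without NPY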
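Test system: HEK293 cells co-expressing NPY Y1 receptor and cyclic-nucleotide gated channel; Also added: NPY (25 nM), isoproterenol (1 µM), Ro 20-1724 (25 µM); Compound dosing: one concentration, 3.6 µM, in 0.4% DMSO; Timing: dye 3 h, compound 60 min room temperature, stimulation 45 min; Technique: Membrane-potential fluorescent dye readout.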
Wee1 stabilizer = blocks degradation of human Wee1 kinase; P30291; HeLa Luc-Wee1K328M stability, luciferase luminescence; 100% = proteasome inhibitor MG132 effect; reporter increase, % at 5 µM; hit rate 1.2% among 220,000;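 active = activation above the mean of all tested compounds plus 3 SD, set per screening run, cut at about 8.8% in these data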;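 also: cells exposed to compound for 20 h before luminescence read; 0% = DMSO alone and 100% = MG132 at 30 µM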
Hsp70 act = Hsp70 transcriptional activation, primary screen. hit rate 0.04% among 200,000. activation, % at 10 µM. HeLa Hsp70 promoter luciferase reporter, luminescence; scaled: vehicle 0, proteasome-inhibitor control 100%;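 active = activation above the mean across all tested compounds plus 3 SD, cutoff set per campaign, cut at about 5.5% in these data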;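 also: 100% = MG132 at 30 µM as the positive control and 0% = DMSO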
NPY1 pot ag = potentiators or agonists of human neuropeptide Y receptor Y1; P25929; NPY-Y1 expressing cells, potentiator/agonist activation; activation, % at 3.6 µM; hit rate 0.37% among 220,000; AID 1304; in the data active = activation above about 33%, passing the limit was not always enough;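 also: cells stimulated with NPY at EC10 then isoproterenol at EC100; 0% = low agonist plus stimulus and 100% = saturating agonist plus stimulus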
NPY Y2 blocker = blocks the human neuropeptide Y Y2 receptor. P49146. NPY-Y2 expressing cells, antagonist mode. inhibition, % at 2.7 µM. hit rate 0.99% among 140,000. AID 793; in the data active = inhibition above about 17%;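 also: 0% = vehicle with agonist challenge and 100% = reference antagonist with challenge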
Target sequence (P49146 whole entry, looked up): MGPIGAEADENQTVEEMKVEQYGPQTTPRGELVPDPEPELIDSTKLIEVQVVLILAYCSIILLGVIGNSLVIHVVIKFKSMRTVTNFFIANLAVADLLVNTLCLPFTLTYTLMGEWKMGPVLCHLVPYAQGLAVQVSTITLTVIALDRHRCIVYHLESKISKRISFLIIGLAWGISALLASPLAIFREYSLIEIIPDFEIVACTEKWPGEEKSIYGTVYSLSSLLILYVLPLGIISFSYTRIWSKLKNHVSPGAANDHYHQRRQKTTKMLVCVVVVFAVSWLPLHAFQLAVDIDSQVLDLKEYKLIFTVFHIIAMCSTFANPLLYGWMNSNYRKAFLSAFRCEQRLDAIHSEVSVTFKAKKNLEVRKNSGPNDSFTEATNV
NPY2 pot ag = human NPY-Y2 potentiation or agonism, primary screen; P49146; cells expressing NPY-Y2, potentiator/agonist read-out; activation, % at 3.6 µM; hit rate 0.45% among 220,000; in the data active = activation above about 27%;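 also: cells stimulated with NPY near EC25 plus isoproterenol at EC100; 0% = vehicle plus submaximal agonist and 100% = vehicle plus saturating agonist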
An asterisk follows results filed as active.

For COc1cc2nc(SCc3ccc(F)cc3)n(Cc3cccs3)c(=N)c2cc1OC the results were NPY Y1 blocker 8.3, Wee1 stabilizer -0.7, Hsp70 act -0.5, NPY1 pot ag 12.5, NPY Y2 blocker -1.1 and NPY2 pot ag 1.6.
CC(=O)C1=C(O)C(=O)N(c2ccc(Br)cn2)C1c1ccc(Br)cc1 (stereo not given) was read as Wee1 stabilizer 10.5*, NPY1 pot ag 22.1 and NPY2 pot ag 4.0.
`Cc1[nH][nH]c(=O)c1C(c1ccc(O)c([N+](=O)[O-])c1)c1c(C)[nH][nH]c1=O` gave NPY Y1 blocker 1.3, Wee1 stabilizer -1.1, Hsp70 act -0.2, NPY1 pot ag 14.3, NPY Y2 blocker 1.3 and NPY2 pot ag 5.9.
For CC(NC(=O)c1cccc(S(=O)(=O)N(C)C)c1)c1nc2ccccc2[nH]1 (stereo not given) the results were NPY Y1 blocker -0.3, Wee1 stabilizer 6.7, Hsp70 act -0.1, NPY1 pot ag -4.0 and NPY2 pot ag 1.4.
`Cc1ccc(NS(=O)(=O)c2ccc(OCC(=O)Nc3cccc([N+](=O)[O-])c3)c(C)c2)cc1` gave NPY Y1 blocker -15.8, Wee1 stabilizer 0.6, Hsp70 act -0.3, NPY1 pot ag 43.6*, NPY Y2 blocker -5.0 and NPY2 pot ag 28.4.
For O=C(O)c1cc(-c2c[nH]c3ccccc23)nc2ccc3ccccc3c12 the results were NPY Y1 blocker -1.9, Wee1 stabilizer -3.3, Hsp70 act -0.4, NPY1 pot ag 9.1 and NPY2 pot ag -4.8.
`Cn1c(=O)c(-c2cc(Br)ccc2N)nc2ccccc21` gave NPY Y1 blocker 0.8, Wee1 stabilizer 2.1, Hsp70 act -0.2, NPY1 pot ag -13.3, NPY Y2 blocker 2.8 and NPY2 pot ag -4.4.
For COC(=O)Cn1c(=N)n(CCN2CCCCC2)c2ccccc21 the results were NPY Y1 blocker 0.4, Wee1 stabilizer 3.1, Hsp70 act 0.0, NPY1 pot ag -19.9, NPY Y2 blocker 3.5 and NPY2 pot ag 10.4.
Screening CCOC(=O)/C(C#N)=C(\O)c1ccc(NC(=O)c2ccc([N+](=O)[O-])cc2)cc1 returned Wee1 stabilizer -4.0, NPY1 pot ag 3.1 and NPY2 pot ag -8.3.
CCN(c1ccccc1)S(=O)(=O)c1ccc(OC)c(NC(=O)C2CC(=O)N(Cc3ccccc3)C2)c1 (stereo not given) was read as Wee1 stabilizer -2.0, NPY1 pot ag 10.8 and NPY2 pot ag 12.2.
Screening CCOc1ccc2ncc(S(=O)(=O)c3ccccc3)c(N3CCN(c4ccc(OC)cc4)CC3)c2c1 returned NPY Y1 blocker 0.2, Wee1 stabilizer 0.6, Hsp70 act 0.0, NPY1 pot ag -2.1, NPY Y2 blocker 1.3 and NPY2 pot ag 3.8.
Screening CC(C)(C)NC(=O)COC(=O)CCC(=O)c1cccs1 returned NPY Y1 blocker 6.1, Wee1 stabilizer 0.1, Hsp70 act -0.4, NPY1 pot ag -11.1 and NPY2 pot ag 1.6.
CC(C)(C)NC(=O)CSc1nc2ccccc2c(=O)[nH]1 was read as Wee1 stabilizer 9.6*, NPY1 pot ag -18.2 and NPY2 pot ag -13.6.
`Cc1cc(N2CCN(c3ccccc3)CC2)n2nnnc2n1` gave NPY Y1 blocker -0.7, Wee1 stabilizer -2.2, Hsp70 act -0.2, NPY1 pot ag -8.0, NPY Y2 blocker 3.5 and NPY2 pot ag 11.4.
`CC(C)CC(NC(=O)C(NC(=O)OC(C)(C)C)C(C)C)C(=O)N1CCCC1C(N)=O` (stereo not given) gave NPY Y1 blocker 6.9, Wee1 stabilizer 0.2, Hsp70 act -0.2, NPY1 pot ag -0.4, NPY Y2 blocker 1.8 and NPY2 pot ag 1.9.
For CCOC(=O)C1=C(N)n2c(s/c(=C\c3cccnc3)c2=O)=C(C(=O)OC)C1c1cccnc1 (stereo not given) the results were NPY Y1 blocker 1.9, Wee1 stabilizer 10.0*, Hsp70 act -0.2, NPY1 pot ag -15.7, NPY Y2 blocker -1.8 and NPY2 pot ag -15.7.
`O=C(Cc1cccs1)N(Cc1ccco1)C1(C(=O)NC2CCCCC2)CCCCC1` gave NPY Y1 blocker 49.7*, Wee1 stabilizer 0.4, Hsp70 act 0.1, NPY1 pot ag 8.6, NPY Y2 blocker 29.6* and NPY2 pot ag -11.4.
COc1ccc(-n2c(=O)[nH]c3cc(C(=O)NCCc4ccc(Cl)cc4)ccc3c2=O)cc1OC was read as NPY Y1 blocker -2.3, Wee1 stabilizer -0.8, Hsp70 act -0.6, NPY1 pot ag 3.0 and NPY2 pot ag -1.6.
Screening CCOC(=O)CSc1nc2ccc(NC(=O)CSc3nnnn3Cc3ccccc3)cc2s1 returned NPY Y1 blocker -14.1, Wee1 stabilizer 2.9, Hsp70 act -0.5, NPY1 pot ag 103.8*, NPY Y2 blocker -3.1 and NPY2 pot ag 98.9*.
`CCCC(=O)Nc1ccc(OCC(O)CNC(C)C)c(C(C)=O)c1` (stereo not given) gave NPY Y1 blocker -3.6, Wee1 stabilizer -0.5, Hsp70 act 0.2, NPY1 pot ag -12.4, NPY Y2 blocker 1.0 and NPY2 pot ag 4.6.
For OC(C#CCN1CCCC1)(c1ccccc1)c1cccnc1 (stereo not given) the results were Wee1 stabilizer 10.1*, NPY1 pot ag 10.7 and NPY2 pot ag -2.8.
`CCOC(=O)C1(Cc2ccc(Cl)cc2)CCN(Cc2ccon2)CC1` gave NPY Y1 blocker 10.1, Wee1 stabilizer 1.0, Hsp70 act -0.1, NPY1 pot ag -10.7 and NPY2 pot ag -5.9.
For CCOCCCNC(=O)C(NC(=O)c1ccc2c(c1)OCO2)c1ccc(Cl)cc1 (stereo not given) the results were NPY Y1 blocker 1.8, Wee1 stabilizer -1.8, Hsp70 act 0.7, NPY1 pot ag 13.1 and NPY2 pot ag -5.1.
For CCn1c(COc2ccccc2C)nnc1SCC(=O)CC(=O)Nc1ccccc1 the results were NPY Y1 blocker -3.0, Wee1 stabilizer 11.9*, Hsp70 act 0.1, NPY1 pot ag 1.1, NPY Y2 blocker 1.6 and NPY2 pot ag -15.0.
Screening COc1ccc(CC(=O)NNC(=O)CSc2nc(C)c(C)c(=O)[nH]2)cc1 returned NPY Y1 blocker 1.8, Wee1 stabilizer 3.6, Hsp70 act -0.2, NPY1 pot ag -11.6 and NPY2 pot ag -12.7.
Screening O=C(/C=C/c1ccccc1)Nc1ccc(N2CCCCC2)cc1 returned NPY Y1 blocker -0.9, Wee1 stabilizer 9.0*, Hsp70 act 0.0, NPY1 pot ag 5.2, NPY Y2 blocker 0.2 and NPY2 pot ag 2.3.
O=C(NCCCNCc1ccccc1)c1ccncc1 was read as NPY Y1 blocker 7.3, Wee1 stabilizer -3.8, Hsp70 act -0.5, NPY1 pot ag 14.6, NPY Y2 blocker 1.1 and NPY2 pot ag 6.0.
Screening O=Cc1ccc(-c2cccc([N+](=O)[O-])c2)o1 returned Wee1 stabilizer 10.4*, NPY1 pot ag 6.0 and NPY2 pot ag -16.7.
Screening Nc1ccc(-c2cc(-c3ccc(N)cc3)nc(-c3ccccc3)n2)cc1 returned NPY Y1 blocker -8.0, Wee1 stabilizer 6.0, Hsp70 act -0.4, NPY1 pot ag 46.0*, NPY Y2 blocker -5.5 and NPY2 pot ag 39.2*.

Compound activity (PubChem)
